{"source": "ChEMBL document CHEMBL1132281", "about": "“Compounds that activate the mouse melanocortin-1 receptor identified by screening a small molecule library based upon the beta-turn” (J Med Chem, 1999)"}
{"molecular_target": "Melanocyte-stimulating hormone receptor (Mus musculus, UniProt Q01727)", "sequence (Q01727 whole entry)": "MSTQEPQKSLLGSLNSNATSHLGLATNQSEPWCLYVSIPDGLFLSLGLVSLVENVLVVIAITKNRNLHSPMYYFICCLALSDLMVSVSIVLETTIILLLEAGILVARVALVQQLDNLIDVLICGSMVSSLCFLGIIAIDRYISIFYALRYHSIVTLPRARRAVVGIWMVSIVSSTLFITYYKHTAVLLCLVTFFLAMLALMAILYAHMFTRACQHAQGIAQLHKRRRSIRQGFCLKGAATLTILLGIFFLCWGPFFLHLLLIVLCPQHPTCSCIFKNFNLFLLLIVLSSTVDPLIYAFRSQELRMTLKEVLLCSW", "test": "Agonistic activity against mouse Melanocortin 1 receptor (mMC1R)", "assay_type": "functional", "procedure,_shortened": "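HEK-293 cells (DMEM, 10% fetal calf serum) stably expressing the mouse receptor (pCDNA3, G418 selection) were transfected with a CRE/β-galactosidase reporter. At 48 h post-transfection, cells were stimulated for 6 h in DMEM with 0.1 mg/mL BSA and 0.1 mM IBMX, at 10^-4 to 10^-10 M in triplicate. Lysates were read with ONPG at 37° (OD405), and the data were normalized to protein (OD595) and to forskolin (10^-4 M).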", "units": {"EC50": "µM"}}
{"smiles": "CC(=O)N[C@@H](Cc1c[nH]cn1)C(=O)N[C@H](Cc1ccccc1)C(=O)N[C@@H](CCC(N)=O)C(=O)N[C@H](Cc1c[nH]c2ccccc12)C(N)=O", "EC50": 100}
{"smiles": "NCCCC[C@H]1NC(=O)[C@H](Cc2c[nH]c3ccccc23)SCCN(CCc2ccccc2)C1=O", "EC50": 63.4}
{"smiles": "CC(=O)N[C@H](Cc1ccccc1)C(=O)N[C@@H](C)C(=O)N[C@H](Cc1c[nH]c2ccccc12)C(N)=O", "EC50": "> 100"}
{"smiles": "CC(=O)N[C@@H](Cc1cnc[nH]1)C(=O)N[C@H](Cc1ccccc1)C(=O)N[C@@H](C)C(=O)N[C@H](Cc1c[nH]c2ccccc12)C(N)=O", "EC50": "> 100"}
{"smiles": "CC(=O)N[C@H](Cc1ccccc1)C(=O)NCC(=O)N[C@H](Cc1c[nH]c2ccccc12)C(N)=O", "EC50": 100}
{"smiles": "CC(=O)N[C@H](Cc1ccccc1)C(=O)N[C@@H](CCCCN)C(=O)N[C@H](Cc1c[nH]c2ccccc12)C(N)=O", "EC50": "> 100"}
{"smiles": "CC(=O)N[C@H](Cc1ccccc1)C(=O)N[C@@H](CCC(N)=O)C(=O)N[C@H](Cc1c[nH]c2ccccc12)C(N)=O", "EC50": 100}
{"smiles": "CC(=O)N[C@@H](Cc1c[nH]cn1)C(=O)N[C@H](Cc1ccccc1)C(=O)N[C@@H](CCCCN)C(=O)N[C@H](Cc1c[nH]c2ccccc12)C(N)=O", "EC50": "> 100"}
{"smiles": "O=C1[C@H]2CCCN2C(=O)C(Cc2ccc3ccccc3c2)SCCN1CCc1c[nH]c2ccccc12", "note": "(stereo not given in full)", "EC50": 42.5}
{"smiles": "CC(=O)N[C@@H](Cc1c[nH]cn1)C(=O)N[C@H](Cc1ccccc1)C(=O)NCC(=O)N[C@H](Cc1c[nH]c2ccccc12)C(N)=O", "EC50": "> 100"}
